Assay results from ChEMBL document CHEMBL4616671, “Identification of N-Phenyl-7H-pyrrolo[2,3-d]pyrimidin-4-amine Derivatives as Novel, Potent, and Selective NF-κB Inducing Kinase (NIK) Inhibitors for the Treatment of Psoriasis” (J Med Chem, 2020).
The source made the active and inactive calls. No cut-off for these calls is given here.

Tests used:
[1] = molecular target: Aurora kinase B (Homo sapiens, UniProt Q96GD4); experiment: Inhibition of human Aurora B using [H-LRRASLG] as substrate in presence of [gamma33P]ATP by hotspot assay
[2] = tested on: T-cell; experiment: Antiinflammatory activity in mouse T cells assessed as inhibition of conA-induced induced T cell proliferation at 2 uM incubated for 48 hrs by CCK8 assay relative to control; assay type: functional
[3] = tested on: J774; experiment: Antiinflammatory activity in mouse J774 cells assessed as inhibition of LPS-induced NO production at 1 uM preincubated for 2 hrs followed by LPS stimulation and measured after 22 hrs by Griess reagent based assay relative to control; assay type: functional
Method in brief: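 J774 macrophages seeded at 2*10^4 cells/mL, 24 h at 37 °C 5% CO₂; compound in DMSO at 1 µM, 3 replicate wells, 2 h pre-incubation, then LPS at 1 ug/mL final for 22 h. Supernatant nitrite read with Griess reagent at 540 nm against a sodium nitrite standard curve. Inhibition % = (model − compound)/(model − control) NO ×100; mean ± SD, three independent experiments.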

[4] = tested on: T-cell; experiment: Growth inhibition of mouse T cells at 10 uM after 48 hrs by CCK8 assay; assay type: cell-based
Method in brief: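 Unstimulated mouse splenic T cells exposed to compound at 10 µM. Growth read by CCK-8 absorbance; […]. Mean ± SD, three independent experiments.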

[5] = Clearance in Sprague-Dawley rat at 1 mg/kg, iv administered as single bolus dose by LC-MS/MS analysis; assay type: ADME, organism-based; conditions: in vivo
[6] = molecular target: Mitogen-activated protein kinase kinase kinase 14 (Mus musculus) (UniProt Q9WUL6); experiment: In vivo inhibition of NIK in po dosed C57 mouse model of IMQ-induced psoriasis assessed as reduction in P52 expression in back skin administered starting from day 3 post IMQ-challenge and measured 2 days post-last dose of IMQ by Western blot analysis; assay type: functional, organism-based
Method in brief: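 IMQ-induced psoriasis in C57 mice, 5% cream daily for 7 days, oral dosing 60 or 120 mg/kg from day 3. Back-skin protein extracts probed by western blot for p100 and p52; band optical density normalized to GAPDH.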

[7] = Cmax in Sprague-Dawley rat at 10 mg/kg, po administered via gavage measured at 0.833 hrs by LC-MS/MS analysis; assay type: ADME, organism-based; parameters: dose 10 mg/kg, route oral; conditions: in vivo
[8] = tested on: Mus musculus; experiment: Protection against IMQ-induced dermatitis in C57 mouse model of psoriasis assessed as reduction in skin swelling at 60 to 120 mg/kg, ig administered once daily starting from day 3 post IMQ-challenge and measured 2 days post-last dose of IMQ; assay type: functional, organism-based
Method in brief: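 C57 mice given 5% imiquimod cream on the back once daily for 7 days; intragastric dosing 60 or 120 mg/kg once daily from day 3 to end, n = 6 per group. Dorsal skin phenotype assessed by imaging.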

[9] = molecular target: Mitogen-activated protein kinase kinase kinase 14 (Homo sapiens, UniProt Q99558); experiment: Inhibition of recombinant N-terminal GST-fused human NIK (319 to 947 residues) expressed in baculovirus expression system incubated for 120 mins in presence of ATP by ADP-glo based luminescence assay
Method in brief: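 ADP-Glo luminescence assay with recombinant human MAP3K14. Buffer: Tris pH 7.5, 2 mM DTT, 2 mM MgCl₂, 100 µM Na₃VO₄, 0.02 mg/mL BSA, 5% DMSO; ATP 10 µM. Reaction 120 min at room temperature; ADP-Glo reagent 40 min, then detection reagent 40 min. Mean ± SD from two independent experiments.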

[10] = tested on: T-cell; experiment: Antiinflammatory activity in mouse T cells assessed as inhibition of conA-induced induced T cell proliferation at 0.4 uM incubated for 48 hrs by CCK8 assay relative to control; assay type: functional
[11] = molecular target: Mitogen-activated protein kinase kinase kinase 14 (Mus musculus) (UniProt Q9WUL6); experiment: Inhibition of NIK in mouse J774 cells assessed as reduction in LPS-induced TNFalpha mRNA level by SYBR green dye-based quantitative PCR analysis; assay type: cell-based
Method in brief: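 LPS-stimulated J774 macrophages; mRNA quantified by qPCR using 4 µL cDNA plus 16 µL master mix per reaction. Mean ± SD of three biological replicates; significance by two-tailed Student's t-test against the model group.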

[12] = molecular target: T1, Tyrosine-protein kinase JAK3 (Homo sapiens, UniProt P52333); experiment: Inhibition of human JAK3 using [GGEEEEYFELVKKKK] as substrate in presence of [gamma33P]ATP by hotspot assay
T1 sequence (P52333 whole entry): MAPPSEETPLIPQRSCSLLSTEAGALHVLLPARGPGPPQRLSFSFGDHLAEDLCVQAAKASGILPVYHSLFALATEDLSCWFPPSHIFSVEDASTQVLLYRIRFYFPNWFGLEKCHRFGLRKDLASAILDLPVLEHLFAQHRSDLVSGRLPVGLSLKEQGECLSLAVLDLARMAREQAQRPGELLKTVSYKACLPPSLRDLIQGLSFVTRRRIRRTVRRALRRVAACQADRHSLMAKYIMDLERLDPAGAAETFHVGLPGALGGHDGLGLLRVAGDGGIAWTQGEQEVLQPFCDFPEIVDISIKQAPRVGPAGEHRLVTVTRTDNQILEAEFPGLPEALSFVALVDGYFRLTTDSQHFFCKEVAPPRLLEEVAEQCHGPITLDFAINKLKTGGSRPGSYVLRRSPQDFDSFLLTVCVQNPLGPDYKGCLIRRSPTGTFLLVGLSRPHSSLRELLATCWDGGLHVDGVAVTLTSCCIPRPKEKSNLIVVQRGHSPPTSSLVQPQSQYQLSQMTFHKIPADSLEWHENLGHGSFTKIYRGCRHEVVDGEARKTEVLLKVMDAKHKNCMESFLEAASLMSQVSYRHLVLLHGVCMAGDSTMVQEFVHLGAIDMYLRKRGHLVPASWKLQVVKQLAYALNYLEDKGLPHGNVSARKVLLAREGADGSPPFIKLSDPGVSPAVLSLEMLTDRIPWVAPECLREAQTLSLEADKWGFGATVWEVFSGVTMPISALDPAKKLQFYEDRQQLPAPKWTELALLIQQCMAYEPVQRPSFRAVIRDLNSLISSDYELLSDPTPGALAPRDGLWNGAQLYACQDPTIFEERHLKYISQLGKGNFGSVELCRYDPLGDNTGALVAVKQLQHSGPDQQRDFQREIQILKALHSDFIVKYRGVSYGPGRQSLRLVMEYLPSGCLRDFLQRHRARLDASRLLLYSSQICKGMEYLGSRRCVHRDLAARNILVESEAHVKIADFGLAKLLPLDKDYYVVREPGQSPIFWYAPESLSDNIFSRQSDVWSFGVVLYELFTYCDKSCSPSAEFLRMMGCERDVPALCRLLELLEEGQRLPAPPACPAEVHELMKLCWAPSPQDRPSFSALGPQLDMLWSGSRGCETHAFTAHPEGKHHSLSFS

[13] = Volume of distribution in Sprague-Dawley rat at 1 mg/kg, iv administered as single bolus dose by LC-MS/MS analysis; assay type: ADME, organism-based; conditions: in vivo
Method in brief: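 SD rats, 3 per group. Single IV bolus at 1 mg/kg in DMSO:PEG200:saline 20:20:60 (0.2 mg/mL), or oral gavage at 10 mg/kg as suspension in 0.5% CMC-Na/0.2% Tween 80 (1 mg/mL). Plasma protein-precipitated with acetonitrile containing internal standards, then quantified by LC-MS/MS. Parameters derived by noncompartmental analysis. Mean ± SD.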

Chain of Mitogen-activated protein kinase kinase kinase 14 (Mus musculus) (Q9WUL6 whole entry): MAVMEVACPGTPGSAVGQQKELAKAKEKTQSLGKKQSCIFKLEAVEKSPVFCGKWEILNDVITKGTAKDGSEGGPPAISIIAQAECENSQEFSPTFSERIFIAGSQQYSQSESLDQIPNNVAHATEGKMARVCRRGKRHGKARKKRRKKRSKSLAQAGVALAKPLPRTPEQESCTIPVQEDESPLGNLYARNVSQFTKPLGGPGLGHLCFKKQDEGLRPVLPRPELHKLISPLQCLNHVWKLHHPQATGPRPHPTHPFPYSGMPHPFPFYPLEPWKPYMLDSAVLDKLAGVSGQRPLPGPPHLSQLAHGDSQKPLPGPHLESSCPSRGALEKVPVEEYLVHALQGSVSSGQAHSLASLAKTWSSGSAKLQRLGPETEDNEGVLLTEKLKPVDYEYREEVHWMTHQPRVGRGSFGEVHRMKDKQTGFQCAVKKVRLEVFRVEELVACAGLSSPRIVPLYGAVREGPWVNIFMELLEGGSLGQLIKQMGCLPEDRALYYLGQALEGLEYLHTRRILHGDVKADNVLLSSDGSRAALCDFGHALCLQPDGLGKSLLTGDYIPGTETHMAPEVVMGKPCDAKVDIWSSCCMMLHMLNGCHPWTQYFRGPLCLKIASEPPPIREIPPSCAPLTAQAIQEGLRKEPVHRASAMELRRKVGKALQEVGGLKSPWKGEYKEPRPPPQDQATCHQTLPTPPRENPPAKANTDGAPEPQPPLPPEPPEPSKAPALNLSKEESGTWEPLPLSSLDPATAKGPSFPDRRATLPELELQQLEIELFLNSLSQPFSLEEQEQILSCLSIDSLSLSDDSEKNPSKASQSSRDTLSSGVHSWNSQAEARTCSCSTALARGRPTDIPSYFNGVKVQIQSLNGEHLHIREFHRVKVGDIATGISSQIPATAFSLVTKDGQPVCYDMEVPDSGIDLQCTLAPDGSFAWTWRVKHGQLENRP
Chain of Aurora kinase B (Q96GD4 whole entry): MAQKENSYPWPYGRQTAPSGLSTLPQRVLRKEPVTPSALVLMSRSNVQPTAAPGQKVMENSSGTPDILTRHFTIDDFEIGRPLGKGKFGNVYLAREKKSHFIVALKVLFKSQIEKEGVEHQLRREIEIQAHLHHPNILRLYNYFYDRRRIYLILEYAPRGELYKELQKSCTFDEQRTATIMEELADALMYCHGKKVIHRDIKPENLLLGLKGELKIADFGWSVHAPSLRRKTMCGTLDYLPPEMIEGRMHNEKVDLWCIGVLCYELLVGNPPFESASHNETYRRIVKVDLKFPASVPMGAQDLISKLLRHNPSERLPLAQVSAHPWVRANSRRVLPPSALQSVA
Chain of Mitogen-activated protein kinase kinase kinase 14 (Q99558 whole entry, the tested form may be a part): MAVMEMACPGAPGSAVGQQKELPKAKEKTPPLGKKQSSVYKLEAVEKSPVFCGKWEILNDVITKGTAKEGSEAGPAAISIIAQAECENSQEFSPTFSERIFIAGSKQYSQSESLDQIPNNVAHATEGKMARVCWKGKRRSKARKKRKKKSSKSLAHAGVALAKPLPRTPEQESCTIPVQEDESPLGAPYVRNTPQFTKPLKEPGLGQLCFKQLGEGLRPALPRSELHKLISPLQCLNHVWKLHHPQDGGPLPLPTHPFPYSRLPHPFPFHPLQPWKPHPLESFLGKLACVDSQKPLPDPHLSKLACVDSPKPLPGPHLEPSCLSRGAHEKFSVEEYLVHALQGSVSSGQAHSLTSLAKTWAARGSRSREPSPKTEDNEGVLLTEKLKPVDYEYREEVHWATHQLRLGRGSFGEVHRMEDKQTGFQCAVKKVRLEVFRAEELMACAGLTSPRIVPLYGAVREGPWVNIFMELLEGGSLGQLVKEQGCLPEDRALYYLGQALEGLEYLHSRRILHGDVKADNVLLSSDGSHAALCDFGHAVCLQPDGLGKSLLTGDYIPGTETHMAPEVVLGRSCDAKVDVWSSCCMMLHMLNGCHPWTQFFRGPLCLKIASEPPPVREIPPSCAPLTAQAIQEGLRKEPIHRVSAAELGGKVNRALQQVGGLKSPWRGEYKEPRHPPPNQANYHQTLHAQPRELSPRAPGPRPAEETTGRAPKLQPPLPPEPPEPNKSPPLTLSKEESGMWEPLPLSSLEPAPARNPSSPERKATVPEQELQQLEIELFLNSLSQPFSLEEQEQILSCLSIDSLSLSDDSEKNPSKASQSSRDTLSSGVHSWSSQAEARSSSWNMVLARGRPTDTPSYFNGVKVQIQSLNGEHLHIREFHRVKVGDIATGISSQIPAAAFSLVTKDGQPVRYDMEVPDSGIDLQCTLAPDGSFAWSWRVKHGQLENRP

**Q.** Which IC50 [1] does the source give for `CC(O)(C#Cc1ccc(N2CCOCC2)c(Nc2ncnc3[nH]ccc23)c1)c1nccs1` (racemic) here?
**A.** 43.2 nM

**Q.** What about the inhibition at 2 µM [2] of the same compound?
**A.** 62.3%

**Q.** And the inhibition at 1 µM [3]?
**A.** 86.3%

**Q.** And the Activity [4]?
**A.** Non-Toxic

**Q.** And the clearance [5]?
**A.** 40.3 mL/min/kg

**Q.** What about the inhibition [6] of the same compound?
**A.** Dose-dependent effect

**Q.** What about the Cmax [7] of the same compound?
**A.** 772 ng/mL

**Q.** What about the Activity [8] of the same compound?
**A.** Active

**Q.** And the IC50 [9]?
**A.** 9.87 nM

**Q.** And the inhibition at 0.4 µM [10]?
**A.** 36%

**Q.** What about the inhibition [11] of the same compound?
**A.** Active

**Q.** What about the IC50 [12] of the same compound?
**A.** 892 nM

**Q.** What about the Vd [13] of the same compound?
**A.** 2.73 L/kg
